In the library only some 3.1% were active in any assay of this set; here they are far more common.
hERG rescue: shields human hERG channel from block by proarrhythmic agents; CHO-hERG, FluxOR thallium flux, dofetilide IC70 present; activation (rescue from dofetilide block), less the hit threshold, % at 10 µM; 310,000 compounds, 0.51% hits; AID 1511;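 active means activation above the mean of controls blocked by dofetilide plus 5 SD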;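 further: thallium influx through hERG after potassium depolarization seen as dye fluorescence rise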
KCNK3 block: human KCNK3 channel inhibition, primary screen | B-score at 10 µM | O14649 | 340,000 compounds, 0.84% hits | CHO-KCNK3 thallium flux, FluxOR fluorescence; active compounds read low;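 active means B-score under library mean minus 4 SD, starting fluorescence ratio at most library mean plus 5 SD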;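 further: more negative B-score means stronger inhibition of thallium flux through KCNK3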
Target sequence (O14649 whole entry, looked up): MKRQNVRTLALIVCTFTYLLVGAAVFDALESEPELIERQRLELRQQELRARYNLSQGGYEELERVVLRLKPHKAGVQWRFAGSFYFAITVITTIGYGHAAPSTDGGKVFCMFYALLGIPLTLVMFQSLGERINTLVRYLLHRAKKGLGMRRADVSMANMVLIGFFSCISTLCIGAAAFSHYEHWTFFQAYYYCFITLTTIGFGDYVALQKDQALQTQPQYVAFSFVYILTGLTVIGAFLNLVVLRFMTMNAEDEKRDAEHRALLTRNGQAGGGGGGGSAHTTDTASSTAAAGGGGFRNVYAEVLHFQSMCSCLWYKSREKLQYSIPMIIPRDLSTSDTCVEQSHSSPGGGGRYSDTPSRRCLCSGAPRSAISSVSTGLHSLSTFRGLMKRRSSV
KCNQ1 inh: human KCNQ1 channel inhibition; B-score at 10 µM; P51787; CHO-K1 KCNQ1, FluxOR thallium flux fluorescence; active compounds read high; 310,000 compounds, 1.3% hits;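 active means compounds whose thallium flux B-score, printed positive for inhibition, exceeds three library SD while starting fluorescence stays within three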;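 further: channel opened by potassium depolarization with thallium stimulus after 20 min compound exposure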
KCNQ1 pot: potentiates or activates the human KCNQ1 potassium channel. P51787. CHO-K1 KCNQ1, thallium flux FluxOR fluorescence; active compounds read high. B-score at 10 µM. 310,000 compounds, 0.35% hits;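 active means fluorescence ratio B-score, a plate-corrected score, at least three library SD, with initial intensity B-score within 5 SD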
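assay system = CHO-K1 cells stably expressing KCNQ1 | medium = assay buffer, equal DMSO in all wells | timing = 37 °C overnight plating, 90-min dark dye load, 20-min compound pretreatment | measured by = kinetic FluxOR thallium fluorescence, 10-s 1-Hz baseline, 110-s post-stimulus read | measure = fluorescence change relative to baseline, converted to B score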
KCNK9 inh: blocks the human KCNK9 two-pore domain potassium channel. AID 488922. HEK293 KCNK9, FluxOR thallium flux fluorescence; active compounds read low. B-score at 10 µM. 310,000 compounds, 1.2% hits. Q9NPC2;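 active means ratio B-score over 3 SD below the library mean, with starting fluorescence within 5 SD of its mean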;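 further: negative B-score means less thallium flux so channel inhibition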
Each line names hits and unclear results; the compound was inactive in the other large screens; ! = not active in a repeat.

CCC(C(=O)NCCCN1CCN(CCCNC(=O)C(CC)c2ccccc2)CC1)c1ccccc1 (stereo unspecified)	hERG rescue 4.9
O=C(Nc1ccccc1C(=O)NCc1cccnc1)c1ccccc1F	none
CCCN1CCC(=O)N([C@H](CO)CC(C)C)CC1	none
CC(C)Oc1cccc(C(=O)Nc2ccccc2N2CCOCC2)c1	none
Oc1ccc(Br)cc1-c1n[nH]c(=S)n1Cc1ccccc1	hERG rescue 5.9, KCNQ1 pot 11
CC(C)CC(NC(=O)c1ccc(Cl)cc1)C(=O)OCC(=O)c1ccc2c(c1)NC(=O)CO2 (stereo unspecified)	KCNQ1 pot 13
CCOc1ccc(OCCNC(=O)c2cc(C3CC3)nc3c2cnn3C(C)C)cc1	KCNK3 block -8.9 (no result: hERG rescue, KCNQ1 inh, KCNQ1 pot, KCNK9 inh)
CC(=O)Oc1cc(C(=O)OCC(=O)NC23CC4CC(CC(C4)C2)C3)cc(OC(C)=O)c1OC(C)=O	none (no result: hERG rescue, KCNQ1 inh, KCNQ1 pot, KCNK9 inh)
COc1ccc(-c2ncc(CN3CCN(CCC(C)C)C(CCO)C3)cn2)cc1 (stereo unspecified)	none
NC(=O)c1ccc(OCC(=O)N2CCNC2=O)cc1	none (no result: hERG rescue, KCNQ1 inh, KCNQ1 pot, KCNK9 inh)
Cc1cccc(NC(=O)c2n[nH]c([N+](=O)[O-])c2Br)c1C	KCNQ1 inh 7
CC(=O)c1cn(CCOc2cc(C)ccc2C)c2ccccc12	none
COc1ccc(Cl)cc1N(C(=O)c1ccco1)C(C(=O)NC1CCCC1)c1ccco1 (stereo unspecified)	none
Cc1ccc(S(=O)(=O)N2CCN(C(=O)COC(=O)/C=C/c3ccccc3[N+](=O)[O-])CC2)c(C)c1	none
O=C(Oc1ccc(Br)cc1C(=S)N1CCOCC1)c1ccccc1	KCNK9 inh -8.01
O=C(NN1C(=O)C2C3C=CC(C3)C2C1=O)c1ccccc1 (stereo unspecified)	none
Oc1[nH]c2c(Cl)cc(Cl)cc2c1N=NC(=S)NCC1CCCO1 (stereo unspecified)	hERG rescue 12, KCNQ1 pot 52
CC1=NN(C(=S)Nc2ccccc2)C(c2ccccc2)C1 (stereo unspecified)	none
Cc1ccc(C)c(Cc2c(C)nc3c(C(=O)NCc4ccc5c(c4)OCO5)cnn3c2C)c1	KCNK9 inh -7.8 (no result: KCNK3 block)
COc1ccccc1C(=O)NCCNc1ccc([N+](=O)[O-])cc1Cl	none
O=[N+]([O-])c1ccc2oc(C(O)c3cccc(Cl)c3)cc2c1 (stereo unspecified)	KCNQ1 inh 9
Cc1ccc(S(=O)(=O)NC(=O)c2cc(C)n(-c3ccccc3)c2C)cc1	none
C(=N\Nc1nc2ccccc2[nH]1)/c1ccc2c(c1)OCO2	none
C=CCn1c(C)cc(C2=NNC(=NC(C)(C)C)SC2)c1C	KCNQ1 inh 8
N#CC1=C(N)SC(N)=C(C#N)C1Cc1ccccc1	KCNQ1 inh 9
CCN1CCN(CCNC(=O)c2ccc3c(c2)N(Cc2ccc(F)cc2)C(=O)/C(=C/c2ccccc2)S3)CC1	KCNQ1 inh 10
CCCn1c(C)cc(C(=O)COC(=O)c2cc(S(=O)(=O)NCC(C)C)c(Cl)cc2Cl)c1C	KCNK9 inh -7
COc1ccc(CN2CCNC(=O)C2CC(=O)N(C)Cc2ccon2)c(OC)c1 (stereo unspecified)	KCNQ1 inh 6
CCN1CCN(CC(=O)N2CCCC(C(=O)c3ccc(Oc4ccccc4)cc3)C2)CC1 (stereo unspecified)	hERG rescue 5.5
COc1ccc2[nH]c(=O)c(CN(CCN3CCCC3)C(=O)Nc3ccccc3Cl)cc2c1	none
Cc1cc(C)cc(-n2c(C)cc(/C=N\NC(=O)COc3cccc4cccnc34)c2C)c1	KCNQ1 inh 7
O=C(CCN1CCOCC1)NNC(=S)NC(=O)c1ccc(Br)cc1	KCNQ1 inh 6
O=C1CCCN1C(=O)CSc1nnnn1-c1ccccc1	none (no result: hERG rescue, KCNQ1 inh, KCNQ1 pot, KCNK9 inh)
O=C(Nc1ccc(S(=O)(=O)Nc2cnc3ccccc3n2)cc1)c1ccc(Cl)cc1Cl	none
COC(=O)CSc1nc(N)c(C#N)c(-c2ccco2)c1C#N	none
Cc1cc(F)ccc1NC(=O)c1cc(S(=O)(=O)N2CCc3ccccc32)cn1C	none
C[C@H](CO)N1C[C@H](C)[C@@H](CN(C)Cc2ccncc2)Oc2c(NS(=O)(=O)c3cn(C)cn3)cccc2C1=O	none (no result: hERG rescue, KCNQ1 inh, KCNQ1 pot, KCNK9 inh)
c1cncc(-c2nnc(-c3ccco3)o2)c1	hERG rescue 6.3
O=S(=O)(CS(=O)(=O)c1ccccc1)c1ccccc1	none (no result: hERG rescue, KCNQ1 inh, KCNQ1 pot, KCNK9 inh)
COCCCn1c(N)c(-c2nc3ccccc3n2C)c2nc3ccccc3nc21	none
O=C(COc1ccc(Br)cc1CNC1CCCCC1)NCCc1ccccc1	KCNQ1 inh 8
Cc1ccc(-c2cnc(-c3ccccc3C(=O)O)o2)cc1	none
Cc1ccc(CN2CCN(/N=C/c3ccc(O)c(O)c3)CC2)cc1	hERG rescue 7.1
O=C(c1cccnc1)C1CCCN(Cc2nc(Cc3ccccc3F)no2)C1 (stereo unspecified)	none
Cc1ccc(C(=O)OCC(=O)N2CCNC2=O)c(C)c1	none (no result: hERG rescue, KCNQ1 inh, KCNQ1 pot, KCNK9 inh)
Cc1cc(NC(=O)CSc2nc3c(cc2C#N)CCC3)no1	none
Cc1ccc(S(=O)(=O)NCc2cc(=O)n(C)c(=O)n2C)cc1C	none
COc1ccc(S(=O)(=O)N2CCN(CC(=O)NC3CC3)CC2)cc1	none
Cc1cn(C2CC(OC(=O)C(C)C)C(CO)O2)c(=O)[nH]c1=O (stereo unspecified)	none (no result: hERG rescue, KCNQ1 inh, KCNQ1 pot, KCNK9 inh)
O=C(COC(=O)C1CCC1)NC(=O)c1ccccc1	none
CCc1nc2ccccc2c(C(=O)OCC(=O)Nc2cccc(S(=O)(=O)N3CCOCC3)c2)c1C	KCNK3 block -9.03
NS(=O)(=O)c1ccc(CCNC(=O)CCc2nc3sc4c(c3c(=O)[nH]2)CCCC4)cc1	none
COc1ccc(CCNC(=O)CN2C(=O)C(=O)N(C3CCCC3)C2=O)cc1OC	none (no result: hERG rescue, KCNQ1 inh, KCNQ1 pot, KCNK9 inh)
Cc1nnc(N/N=C/c2cc([N+](=O)[O-])c(N3CCC(C)CC3)cc2N2CCC(C)CC2)n1N	KCNQ1 inh 10
O=C(CSc1nnc2ccc(-c3ccccn3)nn12)N1CCCC1	none (no result: hERG rescue, KCNQ1 inh, KCNQ1 pot, KCNK9 inh)
COc1ccc(CN(C(=O)c2snc(C(N)=O)c2N)C(CC(C)C)C(=O)NC2CCCCC2)cc1 (stereo unspecified)	none
Cc1ccc(N=Cc2c(O)n(-c3cc(Cl)ccc3N3CCOCC3)c(=O)c3ccccc23)cc1C	KCNQ1 inh 10
CCOc1ccccc1C(=O)NC(C(=O)N(C)Cc1ccc2c(c1)OCO2)C(C)C (stereo unspecified)	KCNK3 block -9.2 (no result: hERG rescue, KCNQ1 inh, KCNQ1 pot, KCNK9 inh)
Cc1nc2nc(SCC(=O)NCCCN3CCCC(C)C3)nn2c(C)c1Cc1ccccc1Cl (stereo unspecified)	none
CCOC(=O)/C(=N/Nc1ccc(Br)cc1)N1CC(C)OC(C)C1 (stereo unspecified)	KCNK3 block -8.7 (no result: hERG rescue, KCNQ1 inh, KCNQ1 pot, KCNK9 inh)
Cc1cc(C)n(C(=O)/C(C#N)=N/Nc2cc(Cl)cc(Cl)c2)n1	KCNQ1 inh 8
c1ccc2oc(-c3ccn[nH]3)cc2c1	hERG rescue 6.9
O=[N+]([O-])c1cc2c(c(CSc3nnc(Nc4ccccc4)s3)c1)OCOC2	none
CCOc1cc(N2CCOCC2)c(OCC)cc1NC(=O)CN1C(=O)C2CC=CCC2C1=O (stereo unspecified)	hERG rescue 7.2
Cc1c(-c2cc[n+]([O-])cc2)oc2ccc(Br)cc2c1=O	hERG rescue 4.9 (no result: KCNK3 block)
Cc1ccc(C2NC(c3ccc(C)cc3)C(C)C(=O)C2C)cc1 (stereo unspecified)	KCNK9 inh -7

Screening data from PubChem.
